The target of assay [1] is T1, DNA topoisomerase 2-alpha (Homo sapiens, UniProt P11388). In words: Inhibition of human topoisomerase 2 p170alpha assessed as relaxation of lambda ZAPII plasmid Bluescript KS+ DNA at 100 uM by SDS electrophoresis. The essentials:
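Compound at 100 µM in 0.5% Cremophor EL, 30 min at 37 °C. Stopped with 1% SDS, then proteinase K 50 µg/mL and chloroform-isoamyl alcohol extraction. Run on 1% TAE agarose with ethidium bromide 0.5 µg/mL post-stain. Etoposide 100 µM as control.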

The test system of assay [2] is MCF7. In words: Cytotoxicity against human MCF7 cells after 48 hrs by MTT assay. It counts as functional, cell-based. The conditions noted are these: MCF7, 48 h. The essentials:
(§1)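 Cells kept in RPMI with 10% FBS at 37 °C, 5% CO2. Log-phase cells were treated in triplicate with 0-10 µM compound for 48 h at 37 °C in humidified 5% CO2. Viability was read by MTT absorbance on a plate reader.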

For assay [3], the system named is Nucleic Acid. In words: Displacement of methyl green dye from DNA by spectrophotometry. Format: nucleic-acid assay. The essentials:
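Daunomycin (50 µg/mL) was the positive control. Methyl green absorbance was read on a plate reader.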

Assay [4] deals with NCI-H460. In words: Cytotoxicity against human NCI-H460 cells after 48 hrs by MTT assay at up to 10 uM. It counts as functional, cell-based. In outline:
as §1

For assay [5], the system named is SF-268. Nature of the assay: Cytotoxicity against human SF268 cells after 48 hrs by MTT assay at up to 10 uM. It counts as functional, cell-based. The essentials: as §1
Assay [6] addresses T1, DNA topoisomerase 2-alpha. Nature of the assay: Inhibition of human topoisomerase 2 p170alpha assessed as relaxation of lambda ZAPII plasmid Bluescript KS+ DNA by SDS electrophoresis. In outline: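 Supercoiled pBlueScript KS(+) (about 200 ng) relaxed by 4 units human topo II (p170) in Tris-HCl pH 8.0 buffer with 120 mM KCl, 10 mM MgCl2, 0.5 mM ATP and DTT. Compound in 0.5% Cremophor EL, dilution series in triplicate, 30 min at 37 °C. SDS/proteinase K stop, then 1% TAE agarose gel with ethidium bromide staining. IC50 from the dilution series.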

In assay [7] the target is T1, DNA topoisomerase 2-alpha. Nature of the assay: Inhibition of human topoisomerase 2 p170alpha assessed as movement supercoiled lambda ZAPII plasmid Bluescript KS+ DNA at 100 uM after 60 mins by electrophoretic mobility shift assay. The essentials:
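Mobility shift with pBlueScript KS(+) and 6 units human topo II (p170) in ATP-free buffer. Buffer, running buffer and gel were all at pH 6.4. Compound at 100 µM, with etoposide 50 µM as control. No SDS/proteinase K stop; samples loaded directly onto a TAE gel containing 1.0 µg/mL ethidium bromide.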

The subject of assay [8] is Saccharomyces cerevisiae. In words: DNA damaging activity against topoisomerase 2-deficient rad52Y mutant yeast assessed as drug level required to produce 12 mm zone of inhibition by agar well diffusion assay. Format: functional. In outline:
(§2)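 Saccharomyces cerevisiae strains (RS321N, rad52Y, RAD+) were seeded separately onto 1% nutrient agar. Samples at 200 µg/mL in 1:1 DMSO-MeOH went into 7 mm wells, and the clear growth-free zone was measured in mm. For actives, several concentrations were tested, and the dose giving a 12 mm zone (IC12) came from regression. Camptothecin and streptonigrin at 5 µg/mL served as controls.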

The subject of assay [9] is Saccharomyces cerevisiae. Nature of the assay: DNA damaging activity against topoisomerase 2-deficient RS321N mutant yeast assessed as drug level required to produce 12 mm zone of inhibition by agar well diffusion assay. Format: functional. In outline:
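S. cerevisiae RS321N seeded on 1% nutrient agar. Samples in 1:1 DMSO-MeOH went into 7 mm wells. The read-out was the zone (mm) of no visible growth. Several concentrations were tested, and the dose giving a 12 mm zone (IC12) was calculated by regression.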

Assay [10] deals with Saccharomyces cerevisiae. Nature of the assay: DNA damaging activity against wild type DNA repairing RAD gene expressing yeast assessed as drug level required to produce 12 mm zone of inhibition by agar well diffusion assay. It counts as functional. The essentials: as §2
Assay [11] has as its system Saccharomyces cerevisiae. Nature of the assay: DNA damaging activity against topoisomerase 2-deficient rad52Y mutant yeast at 200 ug/mL by agar well diffusion assay. It counts as functional, organism-based. In outline:
(§3)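 Yeast strains (rad52Y; RAD+ wild type) were seeded separately on 1% nutrient agar plates. Samples at 200 µg/mL in 1:1 DMSO-MeOH were placed in wells cut by removing 7 mm plugs. Activity was the width (mm) of the zone around the well with no visible yeast growth. Camptothecin and streptonigrin at 5 µg/mL served as controls.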

For assay [12], the system named is Saccharomyces cerevisiae. Nature of the assay: DNA damaging activity against wild type DNA repairing RAD gene expressing yeast at 200 ug/mL by agar well diffusion assay. It counts as functional, organism-based. In outline: as §3

Structures are written as SMILES. The source made the active and inactive calls. No cut-off for these calls is given here.

T1 sequence (P11388 whole entry): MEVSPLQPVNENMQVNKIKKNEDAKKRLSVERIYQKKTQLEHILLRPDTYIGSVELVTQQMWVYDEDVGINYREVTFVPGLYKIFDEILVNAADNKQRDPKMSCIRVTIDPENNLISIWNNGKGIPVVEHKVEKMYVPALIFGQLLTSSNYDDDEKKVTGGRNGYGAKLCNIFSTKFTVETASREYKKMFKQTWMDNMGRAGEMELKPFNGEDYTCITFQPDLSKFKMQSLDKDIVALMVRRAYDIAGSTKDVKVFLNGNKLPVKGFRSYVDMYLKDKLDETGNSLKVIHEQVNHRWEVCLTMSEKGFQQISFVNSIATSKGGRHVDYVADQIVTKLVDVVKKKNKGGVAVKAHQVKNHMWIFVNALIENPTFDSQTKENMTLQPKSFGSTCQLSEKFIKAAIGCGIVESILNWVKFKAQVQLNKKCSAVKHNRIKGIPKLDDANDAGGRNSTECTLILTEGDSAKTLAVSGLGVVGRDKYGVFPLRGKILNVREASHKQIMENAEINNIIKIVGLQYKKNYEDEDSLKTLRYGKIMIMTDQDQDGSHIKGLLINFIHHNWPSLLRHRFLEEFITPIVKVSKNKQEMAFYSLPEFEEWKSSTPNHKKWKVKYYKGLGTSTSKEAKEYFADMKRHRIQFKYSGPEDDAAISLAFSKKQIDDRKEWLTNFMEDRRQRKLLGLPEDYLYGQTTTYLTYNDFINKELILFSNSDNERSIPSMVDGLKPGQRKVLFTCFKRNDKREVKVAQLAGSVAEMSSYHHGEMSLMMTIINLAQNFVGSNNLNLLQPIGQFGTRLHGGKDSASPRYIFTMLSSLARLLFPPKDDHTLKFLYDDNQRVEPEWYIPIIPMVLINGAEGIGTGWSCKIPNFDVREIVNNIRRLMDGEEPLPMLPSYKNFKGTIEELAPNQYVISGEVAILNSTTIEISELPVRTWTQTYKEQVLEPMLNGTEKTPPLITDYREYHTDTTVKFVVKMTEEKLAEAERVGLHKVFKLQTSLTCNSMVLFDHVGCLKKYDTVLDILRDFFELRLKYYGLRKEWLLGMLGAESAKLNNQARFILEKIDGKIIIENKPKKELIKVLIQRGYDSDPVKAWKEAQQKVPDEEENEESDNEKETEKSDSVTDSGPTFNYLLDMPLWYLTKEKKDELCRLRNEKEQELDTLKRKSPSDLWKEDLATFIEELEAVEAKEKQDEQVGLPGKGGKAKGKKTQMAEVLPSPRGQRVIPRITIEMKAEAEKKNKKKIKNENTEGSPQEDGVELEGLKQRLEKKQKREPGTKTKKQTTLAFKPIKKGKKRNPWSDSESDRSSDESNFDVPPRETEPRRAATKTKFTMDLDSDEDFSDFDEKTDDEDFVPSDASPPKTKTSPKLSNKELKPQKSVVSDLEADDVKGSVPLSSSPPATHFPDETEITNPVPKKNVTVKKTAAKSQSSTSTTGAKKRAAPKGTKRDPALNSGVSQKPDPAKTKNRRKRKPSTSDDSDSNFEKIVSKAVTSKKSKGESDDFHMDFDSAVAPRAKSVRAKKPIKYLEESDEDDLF

Take `COc1cc([C@@H]2c3cc4c(cc3[C@@H](O[C@@H]3O[C@@H]5CO[C@@H](C)O[C@H]5[C@H](O)[C@H]3O)[C@H]3COC(=O)[C@H]23)OCO4)cc(OC)c1O`: the outcome in assay [1] was inactive.
`C[C@@]1(C(=O)O)CC[C@]2(C)CC[C@]3(C)C4=CC(=O)c5c(cc(O)c(O)c5C(=O)O)[C@]4(C)CC[C@@]3(C)[C@@H]2C1` [DEMETHYLZEYLASTERONE]: the IC50 in assay [2] came to 12.5 µM; in assay [6], 17.6 µM. For the same molecule, the result in assay [3], in [1] and in [7] was Active. In addition, the outcome in assay [4] and in assay [5] was inactive.
As for `COC(=O)[C@]1(C)CC[C@]2(C)CC[C@]3(C)C4=CC(=O)c5c(cc(O)c(O)c5C(=O)O)[C@]4(C)CC[C@@]3(C)[C@@H]2C1`, the result in assay [1] was inactive.
Same read-out and setting: to `COC(=O)[C@]1(C)CC[C@]2(C)CC[C@]3(C)C4=CCc5c(cc(O)c(O)c5C)[C@]4(C)CC[C@@]3(C)[C@@H]2C1` belongs “inactive”.
In the case of `COC(=O)[C@]1(C)CC[C@]2(C)CC[C@]3(C)C4=CC(=O)c5c(cc(O)c(O)c5C=O)[C@]4(C)CC[C@@]3(C)[C@@H]2C1`, the result in [1] was inactive.
On to `CC[C@@]1(O)C(=O)OCc2c1cc1n(c2=O)Cc2cc3ccccc3nc2-1` [CAMPTOTHECIN], for which the Activity in assay [8] is 0.6 µg/mL; in [10], 110 µg/mL. Also, the “IC12 (concentration giving a 12 mm inhibition zone)” value in assay [9] is above 20 µg/mL.
Regarding `CC1=C(O)C(=O)C=C2C1=CC=C1[C@@]2(C)CC[C@@]2(C)[C@@H]3C[C@](C)(O)C(=O)C[C@]3(C)CC[C@]12C` [20ALPHA-HYDROXYTINGENONE], the result in assay [11] and in assay [12] was inactive. Further, in assay [9], the “IC12 (concentration giving a 12 mm inhibition zone)” value worked out at 185 µg/mL.
`CC1=C2C3=CC=C4C(=CC(=O)C(O)=C4C)[C@]3(C)CC[C@@]2(C)[C@@H]2C[C@@H](C)[C@@H](O)C(=O)C2C1` (stereo not given in full) [BALAENONOL]: the outcome in [11] and in assay [12] was inactive. In assay [9], the “IC12 (concentration giving a 12 mm inhibition zone)” value came to 220 µg/mL.
`CC1=C(O)C(=O)C=C2C1=CC=C1[C@@]2(C)CC[C@@]2(C)[C@@H]3C[C@@H](C)C(=O)C[C@]3(C)CC[C@]12C` [TINGENONE]: the result in assay [11] and in assay [12] was inactive. In addition, the “IC12 (concentration giving a 12 mm inhibition zone)” value in assay [9] is 325 µg/mL.
For the molecule `COC1=C(N)C(=O)c2nc(-c3nc(C(=O)O)c(C)c(-c4ccc(OC)c(OC)c4O)c3N)ccc2C1=O` [STREPTONIGRIN], the Activity in [8] was determined as 0.4 µg/mL. For the same molecule, the “IC12 (concentration giving a 12 mm inhibition zone)” value in [9] was below 0.4 µg/mL.

Source of the values: ChEMBL document CHEMBL1156357, “Catalytic inhibition of topoisomerase IIalpha by demethylzeylasterone, a 6-oxophenolic triterpenoid from Kokoona zeylanica” (J Nat Prod, 2001).
